Screens from PubChem.
KCNK3 inh – human KCNK3 channel inhibition, primary screen. O14649. CHO-KCNK3 thallium flux, FluxOR fluorescence; active compounds read low. B-score at 10 µM. hit rate 0.84% among 340,000;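 active = B-score under library mean minus 4 SD, starting fluorescence ratio at most library mean plus 5 SD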;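 note: more negative B-score means stronger inhibition of thallium flux through KCNK3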
KCNK9 inh – blocks the human KCNK9 two-pore domain potassium channel; HEK293 KCNK9, FluxOR thallium flux fluorescence; active compounds read low; Q9NPC2; hit rate 1.2% among 310,000; B-score at 10 µM;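 active = ratio B-score over 3 SD below the library mean, with starting fluorescence within 5 SD of its mean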;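 note: negative B-score means less thallium flux so channel inhibition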
Target sequence (Q9NPC2 whole entry, looked up, the tested form may be a part): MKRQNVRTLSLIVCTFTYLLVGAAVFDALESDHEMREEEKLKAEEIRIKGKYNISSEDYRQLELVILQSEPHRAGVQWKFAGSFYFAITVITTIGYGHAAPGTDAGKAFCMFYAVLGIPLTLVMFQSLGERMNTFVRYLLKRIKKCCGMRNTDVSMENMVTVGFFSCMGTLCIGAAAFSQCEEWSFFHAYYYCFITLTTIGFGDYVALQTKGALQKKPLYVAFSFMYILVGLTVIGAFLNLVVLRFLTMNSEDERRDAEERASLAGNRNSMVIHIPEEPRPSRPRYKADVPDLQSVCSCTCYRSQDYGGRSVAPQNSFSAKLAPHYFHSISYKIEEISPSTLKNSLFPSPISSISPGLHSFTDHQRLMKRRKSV
hERG rescue – compounds protecting human hERG from proarrhythmic drug block; CHO-hERG, FluxOR thallium flux, dofetilide IC70 present; activation (rescue from dofetilide block), less the hit threshold, % at 10 µM; hit rate 0.51% among 310,000; AID 1511;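 active = activation above the mean of controls blocked by dofetilide plus 5 SD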;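 note: thallium influx through hERG after potassium depolarization seen as dye fluorescence rise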
KCNQ1 pot – potentiators or activators of human KCNQ1 potassium channel. CHO-K1 KCNQ1, thallium flux FluxOR fluorescence; active compounds read high. B-score at 10 µM. hit rate 0.35% among 310,000;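 active = fluorescence ratio B-score, a plate-corrected score, at least three library SD, with initial intensity B-score within 5 SD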
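Assay system: CHO-K1 cells stably expressing KCNQ1; Medium: assay buffer with matched DMSO; Also added: K+/Tl+ depolarizing stimulus; Dosing: single dose; Timing: dye 90 min, compound 20 min, room temperature; Measured by: kinetic FluxOR thallium fluorescence, 10-s 1-Hz baseline, 110-s post-stimulus read; Read-out: peak-minus-minimum fluorescence over initial fluorescence, negative-control normalized, B-scored.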
KCNQ1 block – inhibitors of human KCNQ1 potassium channel. CHO-K1 KCNQ1, FluxOR thallium flux fluorescence; active compounds read high. B-score at 10 µM. hit rate 1.3% among 310,000;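 active = compounds whose thallium flux B-score, printed positive for inhibition, exceeds three library SD while starting fluorescence stays within three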;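 note: channel opened by potassium depolarization with thallium stimulus after 20 min compound exposure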
KCNK9 inh conf – confirmation of human KCNK9 potassium channel inhibitors | AID 492992 | hit rate 43% among 4,900 | inhibition, % at 10 µM | HEK293 KCNK9 cells, FluxOR thallium flux fluorescence | shares compounds with KCNK9 inh;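 active = thallium signal inhibited by more than 5 SD of the compound-free buffer control wells, on both duplicate plates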;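 note: 0% = assay buffer control wells without compound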
Kir2-1 spec – mouse Kir2.1 off-target activity of KCNK9 modulators. shares compounds with KCNK9 inh. Kir2.1 cells, FluxOR thallium flux fluorescence. inhibition, % at 10 µM. hit rate 4% among 4,900;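 active = thallium signal drop more than 5 SD beyond the mean of the no-compound control wells, seen in both duplicate plates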;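 note: signal is fluorescence rise after thallium addition divided by baseline fluorescence; plate controls were assay buffer only for no effect and full block by chlorpromazine control for full effect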
KCNK9 uninduced – non-induced cell nonspecific activity of KCNK9 modulators; shares compounds with KCNK9 inh; non-induced KCNK9-HEK293, FluxOR thallium flux; inhibition, % at 10 µM; hit rate 40% among 4,900;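 active = thallium signal drop beyond 5 SD of the untreated control mean, on both duplicate plates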;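 note: plate controls were buffer only IC0 wells for no effect and SID17386958 at its maximal inhibitory level for full effect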
* marks the source's active call; other numbers are inactive results. Rows were chosen to be rich in hits. Some 3.1% of all compounds tested hit in one or more screens of this group.

`Brc1ccc2ncc3ccccc3c2c1` gave KCNK3 inh inactive.
Screening CC(SC1=NCCS1)C(=O)Nc1nnc(-c2ccc(Br)cc2)s1 (stereo not given) returned KCNK3 inh inactive, KCNK9 inh -18*, hERG rescue -6, KCNQ1 pot inactive, KCNQ1 block inactive, KCNK9 inh conf inactive, Kir2-1 spec inactive and KCNK9 uninduced 22%*.
For COc1ccc(OC)c(C(=O)CSc2nccc(-c3ccc(Br)cc3)n2)c1 the results were KCNK3 inh inactive, KCNK9 inh -9.4*, hERG rescue -6, KCNQ1 pot inactive, KCNQ1 block inactive, KCNK9 inh conf inactive, Kir2-1 spec inactive and KCNK9 uninduced 28%*.
For O=C(NCC(=O)N(CC1CCCO1)C(C(=O)NC1CCCC1)c1cccnc1)c1ccco1 (stereo not given) the results were KCNK3 inh inactive, KCNK9 inh inactive, hERG rescue -5, KCNQ1 pot inactive and KCNQ1 block inactive.
Screening Cc1ccc([N+](=O)[O-])c(OCCN2CCC(Cc3ccccc3)CC2)c1 returned KCNK3 inh inactive, KCNK9 inh inactive, hERG rescue -29, KCNQ1 pot inactive, KCNQ1 block inactive, KCNK9 inh conf inactive, Kir2-1 spec inactive and KCNK9 uninduced inactive.
`Cc1ccc(Cl)cc1NS(=O)(=O)Cc1ccccc1` gave KCNK3 inh inactive, KCNK9 inh inactive, hERG rescue -6, KCNQ1 pot inactive, KCNQ1 block inactive, KCNK9 inh conf inactive, Kir2-1 spec inactive and KCNK9 uninduced inactive.
`Clc1cccc(-c2nc(NCCN3CCOCC3)c3ccccc3n2)c1` gave KCNK3 inh inactive, KCNK9 inh inactive, hERG rescue -14, KCNQ1 pot inactive and KCNQ1 block inactive.
For O=C(CN1CCN(c2ccccc2)CC1)Nc1ccc2c(c1)CCC2 the results were KCNK3 inh inactive, KCNK9 inh inactive, hERG rescue -10, KCNQ1 pot inactive, KCNQ1 block inactive, KCNK9 inh conf inactive, Kir2-1 spec inactive and KCNK9 uninduced inactive.
Cc1csc(NC(=O)CSc2nc3nc(C)cc(C)n3n2)n1 was read as KCNK3 inh inactive.
Screening CCOC(=O)C(=O)Cc1cccnn1 returned KCNK3 inh inactive.
`Cc1cc(O)c(C(C)C)cc1NC(=S)Nc1cc(C(C)C)c(O)cc1C` gave KCNK3 inh inactive.
Screening O=C(CC12CC3CC(CC(C3)C1)C2)NC(=S)NCc1ccco1 returned KCNK3 inh inactive, KCNK9 inh inactive, hERG rescue -26, KCNQ1 pot inactive, KCNQ1 block 6*, KCNK9 inh conf inactive, Kir2-1 spec inactive and KCNK9 uninduced inactive.
`COc1cccc(Nc2ccc(C(=O)O)cc2[N+](=O)[O-])c1` gave KCNK3 inh inactive, KCNK9 inh inactive, hERG rescue -11, KCNQ1 pot inactive and KCNQ1 block inactive.
COc1ccc(/C=C2/SC(=S)N(NS(=O)(=O)c3ccc(C)cc3)C2=O)cc1 was read as KCNK3 inh inactive, KCNK9 inh inactive, hERG rescue -10, KCNQ1 pot 12*, KCNQ1 block inactive, KCNK9 inh conf inactive, Kir2-1 spec inactive and KCNK9 uninduced inactive.
Screening COc1ccc(-c2noc(CSc3nnc(Cc4ccccc4)n3-c3ccc(Cl)cc3)n2)cc1 returned KCNK3 inh inactive, KCNK9 inh inactive, hERG rescue -14, KCNQ1 pot inactive, KCNQ1 block inactive, KCNK9 inh conf inactive, Kir2-1 spec inactive and KCNK9 uninduced inactive.
Cc1cc(S(=O)(=O)Nc2nc(CN3CCOCC3)nc3sc4c(c23)CCC4)ccc1F was read as KCNK3 inh inactive.
For O=C(OCC(=O)N(CCc1ccccc1)Cc1ccccc1)c1cccc(O)c1 the results were KCNK3 inh inactive, KCNK9 inh inactive, hERG rescue -4, KCNQ1 pot inactive and KCNQ1 block inactive.
CCCCCCOC1(c2ccccc2)OC(=O)c2ccccc21 (stereo not given) was read as KCNK3 inh inactive, KCNK9 inh -15*, hERG rescue -14, KCNQ1 pot inactive, KCNQ1 block inactive, KCNK9 inh conf 79%*, Kir2-1 spec inactive and KCNK9 uninduced 50%*.
Screening CC1Oc2ccccc2N(CC(=O)NCCc2ccccc2)C1=O (stereo not given) returned KCNK3 inh inactive, KCNK9 inh inactive, hERG rescue -2, KCNQ1 pot inactive and KCNQ1 block inactive.
CCCCNC(=O)c1onc(CSc2cccc3ccccc23)c1C(=O)O was read as KCNK3 inh inactive, KCNK9 inh inactive, hERG rescue -14, KCNQ1 pot inactive, KCNQ1 block inactive, KCNK9 inh conf inactive, Kir2-1 spec inactive and KCNK9 uninduced inactive.
`Cc1cccc(C)c1NC(=O)CCCN1C(=O)C(c2ccccc2)Oc2cccnc21` (stereo not given) gave KCNK3 inh inactive, KCNK9 inh inactive, hERG rescue -8, KCNQ1 pot inactive and KCNQ1 block inactive.
`COc1ccc(NC(=O)CCS(=O)(=O)c2ccccc2Cl)cc1S(=O)(=O)Nc1ccc(Cl)cc1` gave KCNK3 inh inactive, KCNK9 inh inactive, hERG rescue -8, KCNQ1 pot inactive and KCNQ1 block inactive.
Screening CSc1nnc(-c2ccccc2N=Cc2c(C)[nH]n(-c3ccc4ccccc4c3)c2=O)c(=O)[nH]1 returned KCNK3 inh inactive, KCNK9 inh inactive, hERG rescue -13, KCNQ1 pot inactive, KCNQ1 block inactive, KCNK9 inh conf inactive, Kir2-1 spec inactive and KCNK9 uninduced inactive.
Cc1cc(C)nc(N/N=C/c2ccccc2OCc2ccc([N+](=O)[O-])cc2)n1 was read as KCNK3 inh inactive, KCNK9 inh -15*, hERG rescue -8, KCNQ1 pot inactive, KCNQ1 block inactive, KCNK9 inh conf 51%*, Kir2-1 spec inactive and KCNK9 uninduced 28%*.
Screening CCOC(=O)C1CCN(C(=O)CCC(=O)NNc2nc3ccccc3c3nc(C)nn23)CC1 returned KCNK3 inh inactive, KCNK9 inh inactive, hERG rescue -10, KCNQ1 pot inactive and KCNQ1 block inactive.
